What was measured:
[1] = target: T1, Ribosomal protein S6 kinase alpha-3 (Homo sapiens, UniProt P51812); assay: Inhibition of RSK2 (unknown origin) using AKRRRLSSLRA as substrate at 10 uM after 60 mins by fluorescence assay relative to control
MCF7 [2] = assay: Cytotoxicity against human MCF7 cells assessed as growth inhibition after 48 hrs by MTT assay; assay type: functional, cell-based; details: MCF7, 48 h
Summary of the method: (§1)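 MCF-7 cells grown in DMEM plus 10% FBS and PC 3 cells in F-12K, both seeded at 5 × 10^3 per well. Cells were exposed to compounds at various concentrations for 48 h. MTT was then added for 4 h at 37 °C in 5% CO2, formazan was dissolved in DMSO, and absorbance was read at 570 nm. IC50 was taken from inhibition curves of three independent experiments and measured only where inhibition at 100 µM exceeded 50%.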

PC-3 [3] = assay: Cytotoxicity against human PC3 cells assessed as growth inhibition after 48 hrs by MTT assay; assay type: functional, cell-based; details: PC-3, 48 h; summary of the method: as §1
[4] = target: T1, Ribosomal protein S6 kinase alpha-3; assay: Inhibition of RSK2 (unknown origin) using AKRRRLSSLRA as substrate after 60 mins by fluorescence assay
PC-3 [5] = assay: Cytotoxicity against human PC3 cells assessed as growth inhibition at 100 uM after 48 hrs by MTT assay relative to control; assay type: functional; details: PC-3, 48 h, read-out: GI
Summary of the method: (§2)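 Single-concentration screen at 100 µM by 48 h MTT. MCF-7 cells were grown in DMEM plus 10% FBS and PC 3 cells in F-12K, 5 × 10^3 cells per well. After 4 h with MTT at 37 °C, formazan was dissolved in DMSO and absorbance read at 570 nm. Percent inhibition is reported.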

MCF7 [6] = assay: Cytotoxicity against human MCF7 cells assessed as growth inhibition at 100 uM after 48 hrs by MTT assay relative to control; assay type: functional; details: MCF7, 48 h, read-out: GI; summary of the method: as §2
[7] = target: T1, Ribosomal protein S6 kinase alpha-3; assay: Inhibition of RSK2 (unknown origin)

T1 sequence (P51812 whole entry): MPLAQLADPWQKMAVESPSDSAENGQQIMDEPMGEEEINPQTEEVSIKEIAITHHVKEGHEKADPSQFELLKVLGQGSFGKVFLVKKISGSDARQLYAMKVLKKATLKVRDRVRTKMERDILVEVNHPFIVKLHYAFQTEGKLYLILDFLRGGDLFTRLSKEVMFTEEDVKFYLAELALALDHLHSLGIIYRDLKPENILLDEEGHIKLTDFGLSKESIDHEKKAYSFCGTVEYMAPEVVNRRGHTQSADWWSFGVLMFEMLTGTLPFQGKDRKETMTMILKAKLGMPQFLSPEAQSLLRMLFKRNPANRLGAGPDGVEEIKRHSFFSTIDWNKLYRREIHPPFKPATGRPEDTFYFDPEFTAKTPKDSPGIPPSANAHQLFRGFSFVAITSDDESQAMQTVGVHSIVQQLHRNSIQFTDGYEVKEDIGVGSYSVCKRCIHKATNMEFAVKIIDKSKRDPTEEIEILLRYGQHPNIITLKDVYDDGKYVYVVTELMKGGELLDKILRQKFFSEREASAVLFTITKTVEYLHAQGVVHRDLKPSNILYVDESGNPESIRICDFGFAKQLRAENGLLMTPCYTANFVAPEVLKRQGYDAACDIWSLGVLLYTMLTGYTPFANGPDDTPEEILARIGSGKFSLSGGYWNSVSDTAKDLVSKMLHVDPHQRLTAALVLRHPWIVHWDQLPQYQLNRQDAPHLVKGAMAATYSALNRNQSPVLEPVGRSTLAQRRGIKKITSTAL

Row | Compound | inhibition [1] | also measured
1 | O=C1Nc2ccccc2/C1=C/c1c[nH]nc1-c1ccccc1 | 79.5% | IC50 (MCF7 [2]): 8.55 µM; IC50 (PC-3 [3]): 6.19 µM; IC50 [4]: 2.72 µM
2 | O=C1Nc2ccccc2/C1=C/c1c[nH]nc1-c1ccc(F)cc1 | 38.6% | 
3 | CCc1cccc2c1NC(=O)/C2=C1\SC(=S)NC1=O | 50.1% | inhibition of growth at 100 µM (PC-3 [5]): 40.9%; IC50 [4]: 17 µM; inhibition of growth at 100 µM (MCF7 [6]): 16%
4 | O=C1Nc2ccc(Cl)cc2/C1=C1/S/C(=N\c2ccccc2)N(c2ccccc2)C1=O | < 10% | 
5 | O=C1Nc2ccc([N+](=O)[O-])cc2/C1=C\c1ccco1 | 29.8% | 
6 | O=C1Nc2ccccc2/C1=C/c1ccc(-c2cccc(Br)c2)o1 | 21.9% | 
7 | O=C1Nc2ccccc2/C1=C/c1ccco1 | 69.6% | IC50 [7]: 7.76 µM; IC50 (MCF7 [2]): 30.1 µM; inhibition of growth at 100 µM (PC-3 [5]): < 10%; IC50 [4]: 3.47 µM
8 | NC(=O)c1ccc(/N=C2/C(=O)Nc3ccccc32)cc1 | < 10% | 
9 | O=C1Nc2ccccc2/C1=C/c1ccc(-c2c(Cl)cc(C(F)(F)F)cc2Cl)o1 | < 10% | 
10 | O=C1Nc2ccc(Br)cc2/C1=N/NC(=O)c1ccco1 | 11.5% | 
11 | O=C1Nc2ccc(F)cc2/C1=C/c1ccc(-c2cccc(Br)c2)o1 | 26.3% | 
12 | O=C1Nc2ccc(F)cc2/C1=C/c1c[nH]nc1-c1ccccc1 | 78.4% | inhibition of growth at 100 µM (PC-3 [5]): < 10%; IC50 [4]: 8.59 µM; inhibition of growth at 100 µM (MCF7 [6]): < 10%
13 | O=C1Nc2ccc(Br)cc2/C1=C/c1c[nH]nc1-c1ccccc1 | 33.6% | 
14 | O=C1Nc2ccc(F)cc2/C1=C/c1c[nH]nc1-c1ccc(F)cc1 | < 10% | 
15 | COc1ccc2c(c1)/C(=C\c1ccco1)C(=O)N2 | 25.6% | 
16 | CCn1c(/C=C2\C(=O)Nc3ccccc32)nc2ccccc2c1=O | < 10% | 
17 | COc1ccc(-n2c(/C=C3\C(=O)Nc4ccccc43)nc3ccc(I)cc3c2=O)cc1 | 13.4% | 
18 | O=C1Nc2ccc(Br)cc2/C1=C/c1ccc(-c2ccccc2Cl)o1 | 22.3% | 
19 | CCc1ccc2c(c1)/C(=N\NC(=O)CSc1ccc(Cl)cc1)C(=O)N2 | < 10% | 
20 | Cn1cc(C2=C(c3cn(CCCSC(=N)N)c4ccccc34)C(=O)NC2=O)c2ccccc21 [BISINDOLYLMALEIMIDE IX] |  | IC50 (PC-3 [3]): 1.74 µM
21 | O=C1Nc2ccc(F)cc2/C1=C/c1ccc(-c2ccccc2Cl)o1 | 17.1% | 
22 | O=C1Nc2ccc(Cl)cc2/C1=C/c1c[nH]nc1-c1ccc(F)cc1 | 44.5% | 
23 | O=C1Nc2ccc(Cl)cc2/C1=C/c1ccc(-c2cccc(Br)c2)o1 | < 10% | 
24 | O=C1Nc2ccc(Br)cc2/C1=C/c1ccc(-c2cccc(Br)c2)o1 | < 10% | 
25 | Cc1ccc(N/N=C2/C(=O)Nc3ccc(F)cc32)cc1 | 30.1% | 
26 | O=C1Nc2ccc(Br)cc2/C1=C/c1c[nH]nc1-c1ccc(F)cc1 | < 10% | 

Second part, led by results:

Row | inhibition [1] | Compound | also measured
27 | 32.1% | O=C1Nc2ccc(Cl)cc2/C1=C/c1ccc(-c2ccccc2Cl)o1 | 
28 | 16.8% | O=C1Nc2ccccc2/C1=C/c1ccc(-c2ccccc2Cl)o1 | 
29 | 41.1% | CC(=O)NN1C(=O)/C(=C2/C(=O)Nc3ccc(C)cc32)SC1=S | 
30 | 16.5% | O=C1Nc2ccccc2/C1=C/c1ccc(CN2C(=O)c3ccccc3C2=O)o1 | 
31 | 92.4% | Cc1cccc2c1NC(=O)/C2=C1\SC(=S)NC1=O | inhibition of growth at 100 µM (PC-3 [5]): < 10%; IC50 [4]: 1.68 µM; inhibition of growth at 100 µM (MCF7 [6]): 41.5%
32 | 18.4% | N=C1NC(=O)/C(=C2/C(=O)Nc3cc(Cl)ccc32)S1 | 
33 | < 10% | O=C1Nc2ccccc2/C1=N/N=C1\CCCc2c1[nH]c1ccc(Cl)cc21 | 
34 | 87.3% | O=C1Nc2ccc(Br)cc2/C1=C\c1ccco1 | IC50 (MCF7 [2]): 9.84 µM; IC50 (PC-3 [3]): 16.9 µM; IC50 [4]: 1.51 µM
35 | 84.8% | O=C1Nc2ccc(Cl)cc2/C1=C\c1ccco1 | IC50 (MCF7 [2]): 14.7 µM; IC50 (PC-3 [3]): 23.9 µM; IC50 [4]: 2.02 µM
36 | < 10% | O=C1Nc2ccc(Cl)cc2/C1=C/c1c[nH]nc1-c1ccc(Cl)cc1 | 
37 | < 10% | O=C1Nc2ccc(Br)cc2/C1=N/NC(=O)c1ccc2c(c1)OCO2 | 
38 | 100% | Nc1ccc2c(c1)/C(=C\c1ccco1)C(=O)N2 | IC50 (MCF7 [2]): 15.5 µM; inhibition of growth at 100 µM (PC-3 [5]): < 10%; IC50 [4]: 2.49 µM
39 | 33.2% | O=C1Nc2ccc(Cl)cc2/C1=C/c1c[nH]nc1-c1ccccc1 | 
40 | 39.6% | Cc1c(Cl)ccc2c1NC(=O)/C2=C1\SC(=S)NC1=O | 

— ChEMBL document CHEMBL2346519, “Substituted indolin-2-ones as p90 ribosomal S6 protein kinase 2 (RSK2) inhibitors: Molecular docking simulation and structure-activity relationship analysis” (Bioorg Med Chem, 2013)
